Experimental findings from ChEMBL document CHEMBL5705905, “Pharmacological targeting of kinases MST1 and MST2 augments tissue repair and regeneration” (Sci Transl Med, 2016) are described below.

Calls of active or inactive are those of the source. No cut-off for these calls is given here.

Assay [1] has as its target SNF-related serine/threonine-protein kinase (Homo sapiens) (UniProt Q9NRH2). Put plainly: Inhibition of SNRK (unknown origin) assessed as remaining activity at 1 uM by Kinome scan method relative to control.
Assay [2] addresses Phosphatidylinositol 4,5-bisphosphate 3-kinase catalytic subunit alpha isoform (Homo sapiens, UniProt P42336, H1047L). Briefly: Binding affinity to PIK3CA H1047L mutant (unknown origin) assessed as dissociation constant.
For assay [3], the target named is T1, Serine/threonine-protein kinase 4 (Homo sapiens, UniProt Q13043).
T1 sequence (Q13043 whole entry): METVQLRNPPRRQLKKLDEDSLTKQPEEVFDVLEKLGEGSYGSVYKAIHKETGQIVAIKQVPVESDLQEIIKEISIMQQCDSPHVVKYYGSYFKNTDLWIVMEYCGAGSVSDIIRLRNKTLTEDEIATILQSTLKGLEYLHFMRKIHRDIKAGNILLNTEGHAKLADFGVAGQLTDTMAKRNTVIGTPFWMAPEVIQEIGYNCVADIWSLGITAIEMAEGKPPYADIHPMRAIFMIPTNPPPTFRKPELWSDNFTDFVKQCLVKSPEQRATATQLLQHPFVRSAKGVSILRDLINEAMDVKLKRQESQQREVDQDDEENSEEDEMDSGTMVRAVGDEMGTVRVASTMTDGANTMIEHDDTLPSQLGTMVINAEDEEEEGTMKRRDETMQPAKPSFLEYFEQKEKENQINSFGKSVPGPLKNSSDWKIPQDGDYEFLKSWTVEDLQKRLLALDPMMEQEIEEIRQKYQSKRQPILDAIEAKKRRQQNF
Briefly: Inhibition of recombinant His-tagged full-length MST1 (unknown origin) expressing in Escherichia coli assessed as MOB1a phosphorylation level incubated for 30 min in the presence of 100 uM ATP by immunoblot analysis. (A western blot detects proteins with antibodies after separation by electrophoresis.)

Assay [4] addresses High affinity nerve growth factor receptor (Homo sapiens) (UniProt P04629). Put plainly: Inhibition of TRKA (unknown origin) assessed as remaining activity at 1 uM by Kinome scan method relative to control.
The target of assay [5] is T1, Serine/threonine-protein kinase 4. Briefly: Inhibition of MST1 (unknown origin) in presence of ATP by enzymatic assay.
Assay [6] concerns the target T2, Non-receptor tyrosine-protein kinase TYK2 (Homo sapiens, UniProt P29597). Briefly: Inhibition of TYK2 JH1 domain (unknown origin) assessed as remaining activity at 1 uM by Kinome scan method relative to control.
Assay [7] relates to Epidermal growth factor receptor (Homo sapiens), P00533 [G719C]. Briefly: Inhibition of EGFR G719C mutant (unknown origin) assessed as remaining activity at 1 uM by Kinome scan method relative to control.
For assay [8], the target named is Activin receptor type-1-like (Homo sapiens) (UniProt P37023). Put plainly: Inhibition of ACVRL1 (unknown origin) assessed as remaining activity at 1 uM by Kinome scan method relative to control. The method in brief: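 Active-site-dependent competition-binding (KINOMEscan) panel of 468 kinases, test compound at 1 μM (from a 10 mM DMSO stock). Read-out is ctrl% = (test signal − positive control signal)/(negative control signal − positive control signal) × 100. DMSO is the negative control (100%) and a control compound is the positive control (0%). Lower ctrl% means tighter binding.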
Sequence of Activin receptor type-1-like (Homo sapiens) (P37023 whole entry): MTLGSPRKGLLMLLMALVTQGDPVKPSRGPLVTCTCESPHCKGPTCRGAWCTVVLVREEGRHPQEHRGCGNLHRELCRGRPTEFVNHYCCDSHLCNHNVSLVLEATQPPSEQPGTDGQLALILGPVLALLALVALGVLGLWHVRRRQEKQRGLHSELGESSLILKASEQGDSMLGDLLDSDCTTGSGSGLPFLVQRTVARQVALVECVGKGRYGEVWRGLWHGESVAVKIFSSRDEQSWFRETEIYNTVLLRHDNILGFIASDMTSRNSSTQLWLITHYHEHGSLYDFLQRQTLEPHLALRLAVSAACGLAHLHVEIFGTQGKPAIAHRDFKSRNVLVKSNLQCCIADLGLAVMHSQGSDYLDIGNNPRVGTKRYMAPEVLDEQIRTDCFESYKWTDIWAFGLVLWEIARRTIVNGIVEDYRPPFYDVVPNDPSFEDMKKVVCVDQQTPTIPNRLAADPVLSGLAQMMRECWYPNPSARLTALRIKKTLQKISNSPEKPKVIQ

Assay [9] addresses Serine/threonine-protein kinase TAO3 (Homo sapiens, UniProt Q9H2K8). Put plainly: Binding affinity to TAOK3 (unknown origin) assessed as dissociation constant.
Assay [10] concerns the target MAP kinase-interacting serine/threonine-protein kinase 1 (Homo sapiens) (UniProt Q9BUB5). Briefly: Inhibition of MKNK1 (unknown origin) assessed as remaining activity at 1 uM by Kinome scan method relative to control.
The target in assay [11] is Serine/threonine-protein kinase PknB (Mycobacterium tuberculosis) (UniProt P9WI81). Put plainly: Inhibition of Mycobacterium tuberculosis PknB assessed as remaining activity at 1 uM by Kinome scan method relative to control. The method in brief: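 KINOMEscan active-site competition binding assay at 1 μM against 468 kinases. Ctrl% = (test − positive control)/(negative control DMSO − positive control) × 100; lower values mean tighter binding.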
Sequence of Serine/threonine-protein kinase PknB (Mycobacterium tuberculosis) (P9WI81 whole entry): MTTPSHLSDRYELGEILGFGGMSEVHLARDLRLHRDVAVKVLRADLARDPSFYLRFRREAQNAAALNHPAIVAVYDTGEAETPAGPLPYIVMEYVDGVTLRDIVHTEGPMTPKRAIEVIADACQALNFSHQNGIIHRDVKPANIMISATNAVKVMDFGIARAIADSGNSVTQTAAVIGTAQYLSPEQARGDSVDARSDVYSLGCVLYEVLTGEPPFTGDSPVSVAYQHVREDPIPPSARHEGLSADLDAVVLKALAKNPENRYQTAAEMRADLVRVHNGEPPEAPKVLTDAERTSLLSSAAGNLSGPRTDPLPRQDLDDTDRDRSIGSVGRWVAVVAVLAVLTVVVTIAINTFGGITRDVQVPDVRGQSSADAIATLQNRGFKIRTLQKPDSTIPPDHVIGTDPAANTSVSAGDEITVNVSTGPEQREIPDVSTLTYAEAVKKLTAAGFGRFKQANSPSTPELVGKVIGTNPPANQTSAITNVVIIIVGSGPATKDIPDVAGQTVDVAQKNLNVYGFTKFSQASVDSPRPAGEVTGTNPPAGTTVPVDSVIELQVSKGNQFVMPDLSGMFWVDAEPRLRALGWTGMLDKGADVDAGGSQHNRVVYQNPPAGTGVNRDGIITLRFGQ

Assay [12] deals with Mus musculus. Briefly: Protection against Mst1fl/fl Mst2fl/fl-Alb-Cre double knockout mouse assessed as Ki67-positive cells at 1 mg/kg, ip administrated twice a day for 2 days measured after 36 hrs by immunohistochemical staining. It is filed as functional, organism-based. The settings on record: Liver, time 2.0 day.
Assay [13] deals with T2, Non-receptor tyrosine-protein kinase TYK2. Put plainly: Binding affinity to TYK2 JH1domain-catalytic (unknown origin) assessed as dissociation constant.
In assay [14] the target is Serine/threonine-protein kinase PLK2 (Homo sapiens) (UniProt Q9NYY3). Briefly: Inhibition of PLK2 (unknown origin) assessed as remaining activity at 1 uM by Kinome scan method relative to control.
Sequence of Serine/threonine-protein kinase PLK2 (Homo sapiens) (Q9NYY3 whole entry, looked up): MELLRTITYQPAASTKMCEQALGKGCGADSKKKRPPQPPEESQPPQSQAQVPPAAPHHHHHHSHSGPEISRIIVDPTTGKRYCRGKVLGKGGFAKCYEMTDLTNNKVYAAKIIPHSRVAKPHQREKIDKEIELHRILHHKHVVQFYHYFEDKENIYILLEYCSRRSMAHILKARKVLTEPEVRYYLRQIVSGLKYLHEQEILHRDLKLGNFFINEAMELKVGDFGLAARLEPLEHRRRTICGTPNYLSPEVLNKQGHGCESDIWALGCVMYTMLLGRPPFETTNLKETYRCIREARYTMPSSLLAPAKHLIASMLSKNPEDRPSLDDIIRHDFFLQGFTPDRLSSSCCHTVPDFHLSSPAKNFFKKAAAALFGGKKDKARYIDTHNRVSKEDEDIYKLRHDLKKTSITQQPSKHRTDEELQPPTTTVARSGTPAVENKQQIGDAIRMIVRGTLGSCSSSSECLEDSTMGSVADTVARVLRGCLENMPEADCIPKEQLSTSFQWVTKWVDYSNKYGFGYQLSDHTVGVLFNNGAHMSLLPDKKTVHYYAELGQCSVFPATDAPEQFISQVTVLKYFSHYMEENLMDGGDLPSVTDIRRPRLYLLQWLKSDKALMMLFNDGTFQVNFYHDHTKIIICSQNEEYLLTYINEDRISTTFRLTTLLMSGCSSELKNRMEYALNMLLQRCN
Assay [15] has as its target Rhodopsin kinase GRK1 (Homo sapiens) (UniProt Q15835). Briefly: Inhibition of GRK1 (unknown origin) assessed as remaining activity at 1 uM by Kinome scan method relative to control.
Assay [16] concerns the target TGF-beta receptor type-1 (Homo sapiens) (UniProt P36897). Put plainly: Inhibition of TGFBR1 (unknown origin) assessed as remaining activity at 1 uM by Kinome scan method relative to control.
Assay [17] deals with Myosin-IIIa (Homo sapiens) (UniProt Q8NEV4). Put plainly: Inhibition of MYO3A (unknown origin) assessed as remaining activity at 1 uM by Kinome scan method relative to control.
Assay [18] addresses Mitogen-activated protein kinase kinase kinase kinase 5 (Homo sapiens) (UniProt Q9Y4K4). Briefly: Inhibition of MAP4K5 (unknown origin) assessed as remaining activity at 1 uM by Kinome scan method relative to control.
Assay [19] has as its system Mus musculus. Put plainly: Protection against APAP induced liver injury in mouse assessed as increase in survival rate at 1 mg/kg, ip administered at 2.5 hrs in the presence of NAC […]. The class given is functional. In short, it runs like this:
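Wild-type mice given oral APAP 400 mg/kg, then i.p. vehicle, NAC 250 mg/kg, 1 mg/kg test agent, or NAC plus test agent at 1.5 or 2.5 h. Mortality was tracked with n = 10–11 per group, Mantel-Cox test. Separately, TUNEL was done on liver after 200 mg/kg APAP with treatment at 2.5 h.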

In assay [20] the test system is Tyrosine-protein kinase ABL1 (Homo sapiens), P00519 [M351T]. Put plainly: Inhibition of phosphorylated ABL1 M351T mutant (unknown origin) assessed as remaining activity at 1 uM by Kinome scan method relative to control.
In assay [21] the target is Casein kinase I isoform alpha (Homo sapiens) (UniProt P48729). Briefly: Inhibition of CSNK1A1 (unknown origin) assessed as remaining activity at 1 uM by Kinome scan method relative to control. In short, it runs like this:
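Active-site-dependent competition-binding profiling (KINOMEscan) at 1 μM against a 468-kinase panel; compound supplied from a 10 mM DMSO stock. Read-out is ctrl% = (test signal − positive control signal)/(negative control signal − positive control signal) × 100. DMSO is the negative control (100%) and a control compound the positive control (0%). Lower ctrl% means tighter binding.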

In assay [22] the target is cAMP-dependent protein kinase catalytic subunit alpha (Homo sapiens) (UniProt P17612). Put plainly: Inhibition of PKAC-alpha (unknown origin) assessed as remaining activity at 1 uM by Kinome scan method relative to control.

T2 sequence (P29597 whole entry, the tested form may be a part): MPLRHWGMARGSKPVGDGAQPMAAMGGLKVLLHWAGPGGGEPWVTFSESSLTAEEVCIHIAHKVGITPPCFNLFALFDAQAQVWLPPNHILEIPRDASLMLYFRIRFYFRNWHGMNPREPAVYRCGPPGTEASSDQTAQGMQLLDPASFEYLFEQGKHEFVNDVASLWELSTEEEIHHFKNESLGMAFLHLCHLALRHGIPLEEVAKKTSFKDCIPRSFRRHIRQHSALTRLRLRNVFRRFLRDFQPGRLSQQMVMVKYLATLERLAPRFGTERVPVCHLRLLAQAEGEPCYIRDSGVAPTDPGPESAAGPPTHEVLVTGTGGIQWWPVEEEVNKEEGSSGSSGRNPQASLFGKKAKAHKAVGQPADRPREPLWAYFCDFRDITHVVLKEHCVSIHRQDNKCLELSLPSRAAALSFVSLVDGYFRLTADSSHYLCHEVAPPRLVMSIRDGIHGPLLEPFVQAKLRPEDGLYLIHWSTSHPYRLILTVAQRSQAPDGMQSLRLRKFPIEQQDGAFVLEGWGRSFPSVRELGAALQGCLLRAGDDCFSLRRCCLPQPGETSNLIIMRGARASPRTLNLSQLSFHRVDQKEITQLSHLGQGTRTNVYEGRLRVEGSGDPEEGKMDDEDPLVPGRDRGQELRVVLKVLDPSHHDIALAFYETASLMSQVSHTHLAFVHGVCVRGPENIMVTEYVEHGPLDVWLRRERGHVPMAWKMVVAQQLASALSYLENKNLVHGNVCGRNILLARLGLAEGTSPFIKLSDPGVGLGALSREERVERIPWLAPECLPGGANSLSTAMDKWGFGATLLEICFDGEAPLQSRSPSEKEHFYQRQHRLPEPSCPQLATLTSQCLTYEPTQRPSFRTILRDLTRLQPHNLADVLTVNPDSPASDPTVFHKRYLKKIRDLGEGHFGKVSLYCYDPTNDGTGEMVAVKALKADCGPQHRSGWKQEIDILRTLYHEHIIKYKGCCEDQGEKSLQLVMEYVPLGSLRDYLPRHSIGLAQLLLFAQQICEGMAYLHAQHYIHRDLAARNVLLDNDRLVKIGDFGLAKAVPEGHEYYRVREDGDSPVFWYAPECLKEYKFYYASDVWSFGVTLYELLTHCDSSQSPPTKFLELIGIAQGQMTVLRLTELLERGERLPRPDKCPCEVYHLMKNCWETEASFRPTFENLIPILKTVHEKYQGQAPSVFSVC
Sequence of Casein kinase I isoform alpha (Homo sapiens) (P48729 2-337 limits assumed): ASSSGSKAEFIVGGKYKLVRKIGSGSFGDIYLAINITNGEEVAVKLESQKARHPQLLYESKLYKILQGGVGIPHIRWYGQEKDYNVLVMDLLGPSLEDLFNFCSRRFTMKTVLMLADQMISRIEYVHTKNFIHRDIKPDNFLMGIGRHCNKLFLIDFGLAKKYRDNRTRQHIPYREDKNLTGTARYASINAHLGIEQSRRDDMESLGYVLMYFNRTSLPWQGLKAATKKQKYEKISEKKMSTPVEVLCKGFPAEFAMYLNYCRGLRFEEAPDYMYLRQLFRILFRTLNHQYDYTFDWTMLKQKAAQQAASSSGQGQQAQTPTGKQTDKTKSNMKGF
Sequence of Phosphatidylinositol 4,5-bisphosphate 3-kinase catalytic subunit alpha isoform (P42336 whole entry H1047L, canonical isoform): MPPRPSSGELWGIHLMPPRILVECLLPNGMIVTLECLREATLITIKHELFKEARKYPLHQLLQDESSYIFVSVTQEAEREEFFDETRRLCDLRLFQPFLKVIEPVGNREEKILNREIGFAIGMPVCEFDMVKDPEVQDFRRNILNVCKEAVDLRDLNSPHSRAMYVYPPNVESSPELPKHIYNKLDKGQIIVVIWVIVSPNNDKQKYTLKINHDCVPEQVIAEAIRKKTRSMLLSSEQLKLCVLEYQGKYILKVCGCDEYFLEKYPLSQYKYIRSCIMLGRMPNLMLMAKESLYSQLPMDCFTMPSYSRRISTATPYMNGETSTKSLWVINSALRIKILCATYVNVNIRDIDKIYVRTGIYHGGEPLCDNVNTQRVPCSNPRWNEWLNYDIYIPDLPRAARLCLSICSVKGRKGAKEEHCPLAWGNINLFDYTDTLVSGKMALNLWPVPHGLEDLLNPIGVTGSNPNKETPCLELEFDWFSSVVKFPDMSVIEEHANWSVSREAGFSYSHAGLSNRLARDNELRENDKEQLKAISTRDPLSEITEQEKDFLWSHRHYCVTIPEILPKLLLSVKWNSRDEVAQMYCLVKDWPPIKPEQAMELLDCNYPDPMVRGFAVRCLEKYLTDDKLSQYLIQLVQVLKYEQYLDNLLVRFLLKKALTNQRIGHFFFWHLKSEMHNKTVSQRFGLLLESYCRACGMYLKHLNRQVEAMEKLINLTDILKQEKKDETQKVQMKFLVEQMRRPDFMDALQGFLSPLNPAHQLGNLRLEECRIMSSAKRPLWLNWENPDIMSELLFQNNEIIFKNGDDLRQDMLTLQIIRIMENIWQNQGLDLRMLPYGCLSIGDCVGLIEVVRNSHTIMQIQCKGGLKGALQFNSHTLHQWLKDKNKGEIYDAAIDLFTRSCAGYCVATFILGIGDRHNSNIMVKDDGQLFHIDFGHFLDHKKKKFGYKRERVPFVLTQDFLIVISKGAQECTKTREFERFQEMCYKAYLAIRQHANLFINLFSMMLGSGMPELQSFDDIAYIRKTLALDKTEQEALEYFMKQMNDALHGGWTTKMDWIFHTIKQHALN
Sequence of Rhodopsin kinase GRK1 (Homo sapiens) (Q15835 whole entry): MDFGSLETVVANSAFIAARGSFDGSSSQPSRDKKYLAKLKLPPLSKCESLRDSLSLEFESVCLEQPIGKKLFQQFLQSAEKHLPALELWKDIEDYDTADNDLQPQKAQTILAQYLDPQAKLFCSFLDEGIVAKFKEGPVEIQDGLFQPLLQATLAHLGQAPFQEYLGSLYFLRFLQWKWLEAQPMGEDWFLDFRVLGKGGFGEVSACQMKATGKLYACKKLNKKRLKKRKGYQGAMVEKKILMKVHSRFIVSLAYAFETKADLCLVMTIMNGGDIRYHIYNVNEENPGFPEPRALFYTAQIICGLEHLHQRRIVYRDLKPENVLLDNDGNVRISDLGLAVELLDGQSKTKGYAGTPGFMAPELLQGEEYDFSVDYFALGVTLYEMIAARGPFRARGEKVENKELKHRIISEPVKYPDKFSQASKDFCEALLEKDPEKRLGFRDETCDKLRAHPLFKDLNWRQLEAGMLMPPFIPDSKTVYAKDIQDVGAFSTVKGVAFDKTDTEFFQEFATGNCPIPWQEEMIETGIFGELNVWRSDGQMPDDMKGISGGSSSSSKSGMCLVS

Take `CN1C(=O)c2sccc2N(C)c2nc(Nc3ccc(S(N)(=O)=O)cc3)ncc21`: the Activity amounted to 100% in [1]; 56% in assay [4]; 2.7% in assay [6]; 78% in [7]; 100% in assay [8]; 100% in assay [10]. Besides, the Activity stood at 89% in assay [11]; 42% in [14]; 94% in assay [15]; 92% in assay [16]; 100% in assay [17]; 100% in assay [18]. Further, the Activity with Mus musculus [19] was about 40%; in assay [20], 5.5%; in assay [21] it was 88%; in [22], 97%. Further, the dissociation constant Kd (in general, the free concentration of one partner at which half of the binding sites on the other are occupied at equilibrium, for simple one-to-one binding) in assay [2] was determined as 34 nM; in assay [9], 610 nM; in assay [13], 5 nM. For the same compound, the results for the IC50 in assay [3] and in [5] were 1230 nM and 9.8 nM, respectively. For the same compound, the outcome in the assay on Mus musculus [12] was inactive.
